Our source for the IC50 and Activity values is ChEMBL document CHEMBL1212817, “Design and synthesis of C-2 substituted thiazolo and dihydrothiazolo ring-fused 2-pyridones: pilicides with increased antivirulence activity” (J Med Chem, 2010).

In the first assay the target is T1, Chaperone protein PapD (Escherichia coli, UniProt P15319).
T1 sequence (P15319 whole entry): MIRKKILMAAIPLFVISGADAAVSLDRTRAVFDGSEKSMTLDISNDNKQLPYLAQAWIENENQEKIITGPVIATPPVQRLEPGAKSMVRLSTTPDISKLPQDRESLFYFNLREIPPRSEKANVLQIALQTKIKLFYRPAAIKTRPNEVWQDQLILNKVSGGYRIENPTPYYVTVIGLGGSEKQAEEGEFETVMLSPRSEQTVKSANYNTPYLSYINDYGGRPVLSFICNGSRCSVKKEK
Nature of the assay: Inhibition of Escherichia coli UTI89 PapD chaperon assessed as inhibition of biofilm formation. An outline of the steps:
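Pilus-dependent biofilm assay with whole E. coli UTI89 grown on polyvinylchloride in the presence of pilicide; biofilm amount taken as readout of piliation block. IC50 calculated from 16-32 data points at every concentration.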
With `COc1ccc(-c2sc3c(C4CC4)c(Cc4cccc5ccccc45)cc(=O)n3c2C(=O)O)cc1`, the IC50 result is “Not Active”. On the same count and under the same terms, under `O=C(c1ccccc1)c1sc2c(C3CC3)c(Cc3cccc4ccccc34)cc(=O)n2c1C(=O)O` stands “Not Active”; under `O=C(O)c1c(-c2ccc3[nH]ccc3c2)sc2c(C3CC3)c(Cc3cccc4ccccc34)cc(=O)n12`, “Not Active”.

The next assay deals with Escherichia coli. Nature of the assay: Antibacterial activity against Escherichia coli UTI89 assessed as number of wells with agglutination by hemagglutinination assay. In kind it is functional. An outline of the steps: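 UTI89 grown with pilicide at 250 μM; culture piliation then scored by hemagglutination titer, expressed as number of wells with agglutination (2ⁿ); value is the average of duplicate runs.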
As for `O=C(O)c1c(Cc2ccccc2)sc2c(C3CC3)c(Cc3cccc4ccccc34)cc(=O)n12`, the Activity came to 3. As for `O=C(O)c1c(-c2ccccc2)sc2c(C3CC3)c(Cc3cccc4ccccc34)cc(=O)n12`, the Activity was 4.5. On the same count and under the same terms, the result for `Cc1cccc(-c2sc3c(C4CC4)c(Cc4cccc5ccccc45)cc(=O)n3c2C(=O)O)c1` reads 3; that for `O=C(O)c1c(-c2ccsc2)sc2c(C3CC3)c(Cc3cccc4ccccc34)cc(=O)n12`, 3.5.
